Assay results reported in PMC4180501 (Biochimica et biophysica acta, 2012).
Where a chain is given by its changes, count along the chain named. Read-outs that look alike come from different tables or passages of the source. Blank lines part the entries; values can stand above or below the compound they belong to.

Columns and labels:
GK-WT [1] = target: T1, GK-WT (Homo sapiens, UniProt P35557); settings: read-out: ATP KM, no GKA, no glycerol, ref [19]; cited from earlier work
T1 sequence (P35557 1-465): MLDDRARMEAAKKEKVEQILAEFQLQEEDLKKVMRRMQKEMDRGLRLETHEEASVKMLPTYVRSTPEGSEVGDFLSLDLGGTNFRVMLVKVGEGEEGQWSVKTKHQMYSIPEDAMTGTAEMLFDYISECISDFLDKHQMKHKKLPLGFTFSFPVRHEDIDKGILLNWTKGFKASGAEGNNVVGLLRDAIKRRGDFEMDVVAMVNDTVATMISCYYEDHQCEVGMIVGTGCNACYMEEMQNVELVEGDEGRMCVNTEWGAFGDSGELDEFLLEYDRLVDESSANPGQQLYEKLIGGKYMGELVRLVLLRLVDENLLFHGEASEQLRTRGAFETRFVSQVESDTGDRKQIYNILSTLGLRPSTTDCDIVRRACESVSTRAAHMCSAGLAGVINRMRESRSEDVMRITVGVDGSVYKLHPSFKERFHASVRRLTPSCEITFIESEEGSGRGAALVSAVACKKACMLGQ

GK-W99 (W167F/W257F) [2] = target: T2, GK-W99 (W167F/W257F) (Homo sapiens, UniProt P35557, W167F/W257F); settings: read-out: ATP KM; W-99; no GKA; no glycerol; ref [19]; cited from earlier work
T2 sequence (P35557 1-465 W167F/W257F): T1 sequence (P35557 1-465) with W167F, W257F

GK- W257 (W99R/W167F) [3] = target: T3, GK- W257 (W99R/W167F) (Homo sapiens, UniProt P35557, W167F/W99R); test: NADP+-coupled spectrophotometric kinetic assay; format: biochemical; settings: read-out: ATP KM; W-257; no GKA; 30% glycerol
T3 sequence (P35557 1-465 W99R/W167F): T1 sequence (P35557 1-465) with W99R, W167F

GK-W99 (W167F/W257F) [4] = target: T2, GK-W99 (W167F/W257F); test: NADP+-coupled spectrophotometric kinetic assay; format: biochemical; settings: read-out: ATP KM; W-99; no GKA; 30% glycerol
How it was run: (§1)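 Recombinant human β-cell glucokinase single-Trp variant, expressed in E. coli as a GST fusion and sequence-verified. Catalytic parameters came from an NADP+-coupled spectrophotometric assay run with or without 30% glycerol. Hill coefficient and glucose S0.5 were obtained by fitting v/Vmax = [glucose]^H/(K′+[glucose]^H), with […].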

GK-WT [5] = target: T1, GK-WT; test: NADP+-coupled spectrophotometric kinetic assay; format: biochemical
GK-W167 (W99R/W257F) [6] = target: T4, GK-W167 (W99R/W257F) (Homo sapiens, UniProt P35557, W257F/W99R); test: NADP+-coupled spectrophotometric kinetic assay; format: biochemical; settings: read-out: ATP KM; W-167; no GKA; 30% glycerol
T4 sequence (P35557 1-465 W99R/W257F): T1 sequence (P35557 1-465) with W99R, W257F
How it was run: as §1

GK- W257 (W99R/W167F) [7] = target: T3, GK- W257 (W99R/W167F); settings: read-out: ATP KM; W-257; no GKA; no glycerol; ref [19]; cited from earlier work
GK-W167 (W99R/W257F) [8] = target: T4, GK-W167 (W99R/W257F); settings: read-out: ATP KM; W-167; no GKA; no glycerol; ref [19]; cited from earlier work
GK-WT [9] = target: T1, GK-WT; test: Temperature dependent tryptophan fluorescence; settings: glycerol present, absence of glucose
How it was run: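 Tryptophan emission spectra of about 3 µM GK in 5 mM K-phosphate, pH 7.3, 100 mM KCl were recorded from 10 to 65 °C in a thermostatted, thermocouple-monitored cell. […] Line 7 also used ± 20% glycerol. Denaturation was followed as the I320/I360 ratio and its temperature derivative.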

GK-WT [10] = target: T1, GK-WT; test: Urea unfolding/refolding of GK by tryptophan fluorescence
How it was run: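 GK-WT unfolding was followed by urea titration in 20 mM PO4, 50 mM KCl, 1 mM EDTA, 1 mM DTT, pH 7.3, 20 °C, ± 20% glycerol, ± 300 mM glucose. I320/I360 was read at 295 nm excitation, and ΔGu(H2O) came from a two-state fit. Reversibility was tested after 30 min in 4 or 8 M urea, then dialysis, by restoration of the spectrum and glucose response.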

GK-WT [11] = target: T1, GK-WT; test: DSC thermal denaturation
How it was run: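 Wild-type recombinant human GK was run by DSC at 0.3 mg/ml (6 µM) in 5 mM phosphate, 100 mM KCl, pH 7.3, in buffer or 20% glycerol, with glucose up to 300 mM. The scan was 0.25 degree/min against a protein-free reference. Tm was plotted against glucose and fit to a hyperbola for EC50. Unfolding rate constant used k=vCp/(Qt−Q) to derive activation energy.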

Km (GK- W257 (W99R/W167F) [3]): 710 µM
Km (GK-W99 (W167F/W257F) [4]): 710 µM
Km (GK-WT [5]; read-out: ATP KM, GK-WT, no GKA, 30% glycerol): 230 µM
Km (GK-W167 (W99R/W257F) [6]): 300 µM
SMILES: Nc1ncnc2c1ncn2[C@@H]1O[C@H](COP(=O)(O)OP(=O)(O)OP(=O)(O)O)[C@@H](O)[C@H]1O [ATP]
Km (GK-WT [1]): 460 µM
Km (GK-W99 (W167F/W257F) [2]): 1630 µM
Km (GK- W257 (W99R/W167F) [7]): 3350 µM
Km (GK-W167 (W99R/W257F) [8]): 780 µM

TmF (GK-WT [9]): 48 °C
Q10 of the GK reaction (GK-WT [5]; presence of glycerol): 1.47
ΔGu(H2O) of urea denaturation (GK-WT [10]; GK-WT in 20% glycerol, 20°C, pH 7.3): 1.84 kcal/mol
ΔH thermal denaturation (GK-WT [11]; GK-WT in 20% glycerol, no D-glucose): 126 kcal/mol
Tm (GK-WT [11]; GK-WT in 20% glycerol, no D-glucose, DSC): 51.3 °C
Ea thermal denaturation (GK-WT [11]; GK-WT, 20% glycerol, 0 mM D-glucose): 131.5 kcal/mol
SMILES: OCC(O)CO [glycerol]

reversibility of GK unfolding (GK-WT [10]; 4 or 8 M urea, TF studies, urea removed by dialysis): fully reversible
SMILES: NC(N)=O [urea]
